High-throughput results as filed in PubChem.
SENP7 block – inhibitors of human SENP7 protease; Q9BQF6; recombinant SENP7, Z-RLRGG-aminoluciferin luminescence, 40 min; inhibition, % at 5 µM; 330,000 tested, 1.5% active; AID 434973;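 active means inhibition above about 50% at the single test dose, limit read from the data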;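 further: plate controls were DMSO with enzyme for no effect and no enzyme buffer wells for full effect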
Target sequence (Q9BQF6 706-1050 limits assumed): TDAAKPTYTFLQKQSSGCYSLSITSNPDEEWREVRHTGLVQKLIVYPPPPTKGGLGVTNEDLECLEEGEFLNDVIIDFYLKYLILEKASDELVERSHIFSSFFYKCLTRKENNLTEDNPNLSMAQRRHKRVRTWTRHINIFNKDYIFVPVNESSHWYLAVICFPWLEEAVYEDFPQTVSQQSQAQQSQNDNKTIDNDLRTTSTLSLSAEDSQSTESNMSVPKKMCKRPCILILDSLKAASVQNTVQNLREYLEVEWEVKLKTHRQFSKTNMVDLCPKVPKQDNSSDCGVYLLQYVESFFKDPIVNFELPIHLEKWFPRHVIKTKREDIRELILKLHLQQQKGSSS
SENP8 block-1 – blocks the human protease SENP8; purified SENP8, Z-RLRGG-aminoluciferin cleavage, luminescence; inhibition, % at 10 µM; 330,000 tested, 1.2% active; in the data active means inhibition above about 50%
Target sequence (Q96LD8 whole entry, looked up): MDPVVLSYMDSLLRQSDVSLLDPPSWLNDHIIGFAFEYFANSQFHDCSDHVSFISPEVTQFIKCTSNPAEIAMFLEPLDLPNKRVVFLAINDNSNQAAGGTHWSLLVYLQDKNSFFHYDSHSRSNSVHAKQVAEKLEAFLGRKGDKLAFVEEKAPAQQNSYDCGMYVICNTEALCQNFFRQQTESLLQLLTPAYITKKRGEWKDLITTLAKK
SENP1 FRET inh – SENP1 (human) catalytic domain inhibition | Q9P0U3 | recombinant SENP1 catalytic domain, CyPet-SUMO1-YPet FRET cleavage | inhibition, % at 10 µM | 360,000 tested, 0.21% active | AID 624204;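 active means inhibition at least 30% at 10 µM, raw YFP signal under a set limit, fluorescence ratio 0.5 to 1.5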;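 further: 0% = enzyme with DMSO and 100% = no enzyme wells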
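Material – human SENP1 catalytic domain · Input – SENP1 enzyme, 20 pM final · Compound dosing – single concentration of 10 µM compound, 0.5% DMSO final · Timing – enzyme reaction for 50 min at room temperature, dark · Measured by – FRET fluorescence in CFP and YFP emission channels · Control set – no-enzyme wells low, DMSO-plus-enzyme wells high control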
SENP6 inh – blocks the human protease SENP6 | Recombinant SENP6 catalytic domain, aminoluciferin luminescence | inhibition, % at 10 µM | 330,000 tested, 1.8% active | AID 2599;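 active means inhibition above about 50% at the single tested dose, limit read from the data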;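 further: plate controls were DMSO wells with enzyme for no effect and DMSO wells lacking enzyme for full effect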
SENP8 block-2 – SENP8 (human) protease inhibition; AID 602440; Q96LD8; inhibition, % at 20 µM; recombinant SENP8, Nedd8 substrate fluorescence; 360,000 tested, 0.64% active; in the data active means inhibition mostly above about 40%, no sharp cut-off; inactive means mostly below about 27%
SENP8 inh conf – confirmation of human SENP8 protease inhibitors; shares compounds with SENP8 block-2; purified SENP8, Nedd8-AMC/pro-Nedd8 cleavage fluorescence, 30 min; inhibition, % at 25 µM; 1,400 tested, 15% active; in the data active means inhibition mostly above about 39%, no sharp cut-off; inactive means mostly below about 34%
Numbers without * were called inactive; i = inactive; . = no result given. Rows were chosen to be rich in hits. Some 2.5% of all compounds tested hit in one or more screens of this group.

SMILES	SENP7 block	SENP8 block-1	SENP1 FRET inh	SENP6 inh	SENP8 block-2	SENP8 inh conf
CCCCN(C(C)=O)c1c(CC)nc2ccc(C(=O)NCCCN(C)C)cn12	.	.	-1.5	.	-44.5	.
Cc1cc(C)c2c(N=NN3CCOCC3)[nH]nc2n1	4.8	-10.0	-0.1	-12.7	11.7	.
COc1ccc(/C=N/n2c(C)nc3ccccc3c2=O)cc1	-7.4	-1.2	0.2	-25.9	10.7	.
COc1ccc(CNC(=O)CN(Cc2ccco2)C(=O)CCC(=O)Nc2ccccn2)cc1	-5.6	-0.3	-0.2	-11.5	5.7	.
CCC1CCCCN1CCCCOc1cccc(Cl)c1 (centres undefined)	5.8	-2.5	1.0	-32.2	20.8	.
CC(=O)Nc1ccc(S(=O)(=O)Nc2nccc(C)n2)cc1	-9.9	-1.3	-1.7	-1.3	4.6	.
COC(=O)c1cc(Cl)c(NC(=O)/C=C/c2ccc(OC)cc2)cc1OC	-4.8	-13.6	-0.6	-4.4	-359.8	.
CCOc1ccc(C(=O)Nc2cccc(-c3ccc(N4CCOCC4)nn3)c2)cc1OCC	2.7	-0.5	-0.6	3.9	-22.4	.
C[C@@H]1CN(C(=O)c2nc3ccc(Cl)cn3c2CN2CCc3sccc3C2)C[C@H](C)O1	-4.1	3.6	-10.7	7.9	43.1*	21.0
S=C(Nc1cccc(Cl)c1)N(CCCN1CCCC1)Cc1cccn1Cc1ccc(Cl)cc1	1.9	-0.6	-1.2	-7.9	40.3*	29.2
Cc1cc([N+](=O)[O-])nn1CCCC(=O)N1CCN(c2ccccc2)CC1	0.7	2.2	-2.5	7.2	41.3*	9.2
CC(C)c1[nH]nc2c1C(C(C)C)C(C#N)=C(N)O2 (centres undefined)	-9.5	-0.4	0.0	-31.1	40.1*	13.4
COc1ccc(NCC(=O)N/N=C2\CCc3ccccc32)cc1	8.5	-0.8	-3.3	14.6	40.1*	26.4
O=C1C(Cl)=C(Nc2ccccc2)C(=O)c2ccccc21	.	.	3.7	.	-39.7	.
COc1ccc(S(=O)(=O)Nc2cccc3c2O[C@H](CN(C)C(=O)Nc2ccc(C(F)(F)F)cc2)[C@@H](C)CN([C@H](C)CO)C3=O)cc1	1.1	0.7	-0.1	-4.6	7.7	.
CSc1cccc(NC(=S)N(CCCN2CCCC2)Cc2cccs2)c1	-4.7	0.7	1.3	-2.1	45.7*	-3.8
CCOc1cc(NC2CS(=O)(=O)CC2O)c(OCC)cc1NC(=O)c1ccccc1 (centres undefined)	5.4	8.5	-2.2	11.5	44.4*	32.3
O=S(=O)(c1ccccc1C(F)(F)F)N1C=CC(C(F)(F)F)=NCC1	.	.	-0.5	.	40.9*	7.8
CCCCN=C1NC(=O)C(CC(=O)NCCc2ccc(OC)cc2)S1 (centres undefined)	4.1	3.0	7.6	-4.1	11.9	.
CCOC(=O)c1c(N)c2cc([N+](=O)[O-])ccc2n1C	-8.7	0.6	4.3	-12.8	47.1*	7.4
O=C(O)C1=NN(c2cc(Cl)c(S(=O)(=O)O)cc2Cl)C(=O)C1	.	.	8.8	.	2.7	.
COc1ccc2nc(-c3ccco3)c(-c3ccco3)nc2c1	4.0	21.8	-17.6	23.3	-199.9	.
CN(CC(=O)Nc1ccccc1Br)C(=O)Cn1[nH]c(=O)c2ccccc2c1=O	8.9	-1.2	-0.6	-6.1	8.2	.
O=C(N/N=C\c1ccc(O)c([N+](=O)[O-])c1)C1COc2ccccc2O1 (centres undefined)	10.2	5.6	-2.6	-8.6	13.7	.
CCOc1ccc(CCNC(=O)c2cn(C)c3ccc(S(=O)(=O)N4CCOCC4)cc3c2=O)cc1OCC	1.3	2.2	1.9	10.5	6.9	.
SMILES	SENP7 block	SENP8 block-1	SENP1 FRET inh	SENP6 inh	SENP8 block-2	SENP8 inh conf
CCS(=O)(=O)c1ccc(N=Nc2ccc(O)c3ncccc23)c(OC)c1	6.6	1.8	3.1	10.0	23.8	.
CCOC(=O)c1c(Nc2ccccc2)sc(/C=C2\C=Nc3ccccc32)c1O	3.3	1.9	-31.1	-2.5	-121.0	.
Cc1ccc2ccccc2c1CSc1nc(N)nc2c1ncn2CC(C)C	.	.	0.4	.	25.4	.
CC1=NN(c2ccc(S(=O)(=O)O)cc2C)C(=O)C1	2.2	-4.0	2.0	6.4	68.6*	10.9
Cc1ccc(S(=O)(=O)Nc2ccc3nc(C)sc3c2)cc1	1.5	0.5	3.5	-18.9	6.6	.
COc1ccc(CNC(=O)[C@@H](NC(=O)C2CCN(C(=O)[C@@H](N)CC(C)C)CC2)C(C)C)cc1	13.3	-6.0	0.7	-10.1	51.6*	8.6
CCOc1cc(/C=C2/SC(=Nc3ccccc3)N(Cc3cccnc3)C2=O)ccc1OCC#N	-0.2	4.3	-1.5	-20.6	40.2*	15.2
COc1cc(S(N)(=O)=O)c(OC)cc1N	7.8	0.2	5.3	-1.4	7.4	.
CCOC(=O)/C(=N/Nc1ccccc1)N1CCCc2ccccc21	0.8	-0.1	1.3	-8.6	43.1*	18.5
CCOC(=O)c1ccc(N2CCN(C(C)=O)CC2)c(NC(=O)c2cccnc2)c1	-1.0	-3.3	1.5	10.7	12.0	.
COc1ccc2c(c1)oc(=O)c1ccccc12	-9.4	1.7	-1.5	-5.3	-0.6	.
COc1cccc(Nc2cc(N3CCOCC3)c3nonc3c2[N+](=O)[O-])c1	-9.4	-6.2	-19.2	4.1	43.5*	14.2
COc1ccc(N(C(=O)/C=C/c2ccccc2)C2=CC3CCC(C2)N3C)cc1 (centres undefined)	-9.0	-8.9	0.3	-9.6	20.4	.
COC(=O)CNC(=O)c1ccccc1	6.6	0.9	2.1	4.5	50.8*	5.4
Cc1nn(-c2ccccc2)c(N)c1N=Nc1cccnc1	-2.0	-6.6	1.9	-12.7	31.4	.
COc1ccc(C(=O)OCC(=O)Nc2ccc3[nH]c(=O)[nH]c3c2)cc1	4.8	-2.6	-0.9	-9.9	-9.3	.
Cc1cc(C)nc(NNS(=O)(=O)c2ccc(F)c(Cl)c2)n1	3.4	-1.5	3.2	-8.8	35.7*	14.0
CCOC(=O)/C(C#N)=C\C=C1C=CN(C)C=C1	11.4	2.3	-17.2	9.3	51.7*	35.9
O=C1Cc2ccccc2C(=O)N1Cc1cccc(Cl)c1	.	.	-3.4	.	102.6*	45.8*
CCNc1nc(NCC)nc(OCC(=O)O)n1	2.6	0.7	0.1	-15.4	45.9*	20.7
COc1ccc(/C=C2/C(=O)N(Cc3ccccc3)N=C2C)cc1	1.5	-2.1	3.1	11.0	17.8	.
CCCc1nc2ccccc2n1CCOc1ccccc1	7.8	-4.1	0.6	-10.2	42.2*	7.2
CCOC(=O)c1[nH]c(C)c(C(=O)OCC(=O)N2CCCCC2C)c1C (centres undefined)	-14.8	-0.3	3.3	-4.8	41.0*	13.8
O=[N+]([O-])c1cc([N+](=O)[O-])c2n[nH]c(-c3ccccc3)c2c1	4.9	6.2	5.5	-10.8	35.1*	7.7
COc1ccc(NC(=O)/C(Cl)=C(/Cl)S(=O)Cc2ccccc2Cl)cn1 (centres undefined)	9.3	-2.5	.	3.2	.	.
O=C(/C=C/c1ccc2c(c1)OCO2)c1ccc(F)cc1	33.9	24.6	-4.6	45.3	-83.1	.
O=c1[nH]c2ccccc2c(O)c1O	2.5	-6.4	0.5	-2.8	-192.5	.
